From ChEMBL document CHEMBL1143258, “Biphenyl amide p38 kinase inhibitors 2: Optimisation and SAR” (Bioorg Med Chem Lett, 2008)

Assays:
Assay type in all cases: ADME, organism-based
[1] = Plasma clearance in Lewis rat at 1 mg/kg, iv; parameters: dose 1 mg/kg, route intravenous
Method in brief: (§1)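 Male Lewis rats were given a single intravenous 1 mg/kg or oral 3 mg/kg dose. Plasma levels were measured by LC-MS/MS on a 5 min formic acid water/acetonitrile gradient. Clearance, steady-state volume, terminal half-life and oral bioavailability were derived from the concentration-time profiles.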

[2] = Volume of distribution at steady state in Lewis rat at 1 mg/kg, iv; parameters: dose 1 mg/kg, route intravenous; settings: in vivo, read-out: Vdss; method in brief: as §1
[3] = Half life in Lewis rat at 1 mg/kg, iv; parameters: dose 1 mg/kg, route intravenous; settings: in vivo; method in brief: as §1
[4] = Oral bioavailability in Lewis rat at 3 mg/kg; settings: in vivo; method in brief: as §1

clearance [1]: < 10 mL/min/kg
Vd [2]: 2 L/kg
half-life [3]: 9 h
bioavailability [4]: 50%
Structure (SMILES): Cc1nnc(-c2ccc(C)c(-c3ccc(C(=O)NCC4CC4)cc3)c2)o1
